Data from ChEMBL document CHEMBL4842350, “Discovery of a Novel Bromodomain and Extra Terminal Domain (BET) Protein Inhibitor, I-BET282E, Suitable for Clinical Progression” (J Med Chem, 2021).

Legend:
Cytochrome P450 3A4 = Cytochrome P450 3A4 (Homo sapiens, UniProt P08684); test: Inhibition of recombinant human CYP3A4 expressed in Escherichia coli using VR as probe substrate incubated for 15 to 60 mins by fluorometric assay; assay type: ADME
How it was run: (§1)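 Recombinant human CYPs coexpressed with NADPH reductase in E. coli bactosomes (0.1 mg protein/mL); profluorescent substrates ER (1A2), BMC (2C19), MMC (2D6), VividGreen or VividRed (3A4).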

[1] = Total blood clearance in CD1 mouse at 1 mg/kg/hr, iv measured upto 24 hrs by LC-MS/MS analysis relative to hepatic blood flow; assay type: ADME, organism-based; settings: in vivo
How it was run: (§2)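 Surgically cannulated male CD1 mice (n = 3), 1 h iv infusion via jugular vein at 1 mg/kg/h (0.2 mg/mL in 2% DMSO/98% 10% Kleptose HPB in saline, 5 mL/kg/h). Tail-vein blood to 24 h plus terminal cardiac sample at 26 h; LC-MS/MS, LLQ 5 ng/mL. Mean ± SD.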

[2] = Volume of distribution at steady state in Wistar Han rat at 1 mg/kg/hr, iv measured upto 26 hrs by LC-MS/MS analysis; assay type: ADME, organism-based; settings: in vivo, read-out: Vdss
[3] = Clearance in Wistar Han rat blood at 1 mg/kg/hr, iv measured upto 26 hrs by LC-MS/MS analysis; assay type: ADME, organism-based
[4] = Tmax in Wistar Han rat at 1 mg/kg, po measured upto 24 hrs by HPLC-MS/MS analysis; assay type: ADME, organism-based; settings: in vivo
How it was run: (§3)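 Oral suspension in 1% (w/v) hydroxypropylmethyl cellulose in water; male rats (n = 3) and male dogs (n = 4). AUC taken from 0 h to last quantifiable time point; Cmax is maximum observed plasma concentration; Tmax reported as median. Mean ± SD.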

[5] = Half life in CD1 mouse at 1 mg/kg/hr, iv measured upto 24 hrs by LC-MS/MS analysis; assay type: ADME, organism-based; settings: in vivo; how it was run: as §2
[6] = Unbound fraction in Balb/C mouse blood at 100 to 1000 ng/ml by LC-MS/MS-based rapid equilibrium dialysis method; assay type: ADME, tissue-based; settings: dose 100-1000 ng/ml
How it was run: (§4)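 Whole blood (male Balb/C mouse, male Wistar Han rat, male Beagle dog; human from one unmedicated donor) spiked to nominal 100 and 1000 ng/mL; 10 min at 37 °C, then rapid equilibrium dialysis against PBS 4 h at 37 °C, 100 rpm. Matrix-matched acetonitrile extraction, LC-MS/MS; mean of n = 6.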

[7] = Unbound fraction in Wistar Han rat blood at 100 to 1000 ng/ml by LC-MS/MS-based rapid equilibrium dialysis method; assay type: ADME, tissue-based; settings: dose 100-1000 ng/ml; how it was run: as §4
[8] = human, hepatocytes, 2 h, 0.5 µM
[9] = Oral bioavailability in Beagle dog at 3 mg/kg measured upto 24 hrs by HPLC-MS/MS analysis; settings: in vivo
[10] = Cmax in Beagle dog at 5 mg/kg, po measured upto 24 hrs by HPLC-MS/MS analysis; assay type: ADME, organism-based, Canis lupus familiaris; parameters: route oral, dose 5 mg/kg, time <=24; settings: in vivo; how it was run: as §3
[11] = biological target: Bromodomain-containing protein 4 (Homo sapiens, UniProt O60885, Y390A); test: Displacement of Alexa Fluor 647 labelled ligand from recombinant human N-terminal 6His-tagged BRD4-BD1 Y390A mutant (1 to 477 residue) expressed in Escherichia coli incubated for 30 mins by TR-FRET assay
[12] = Metabolic stability in mouse hepatocytes assessed as intrinsic clearance per g liver tissue at 0.5 uM measured upto 120 mins by LC-MS/MS analysis; assay type: ADME, cell-based, Hepatocyte; settings: 2 h
How it was run: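 Cryopreserved mouse hepatocytes at 0.7 million cells/mL in Williams Medium E, compound 0.5 μM final (also repeated at 0.05 μM), 37 °C. […] No-cell and no-compound controls.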

[13] = Passive permeability in MDCK cells; assay type: ADME, cell-based, Canis lupus familiaris; settings: dog, read-out: permeability
[14] = Unbound fraction in human blood at 100 to 1000 ng/ml by LC-MS/MS-based rapid equilibrium dialysis method; assay type: ADME, tissue-based; settings: dose 100-1000 ng/ml; how it was run: as §4
[15] = Half life in Wistar Han rat at 1 mg/kg/hr, iv measured upto 26 hrs by LC-MS/MS analysis; assay type: ADME, organism-based; settings: in vivo
[16] = biological target: CREB-binding protein (Homo sapiens) (UniProt Q92793); test: Binding affinity to CBP (unknown origin) assessed as change in melting temperature
Chain of CREB-binding protein (Homo sapiens) (Q92793 2-2442 limits assumed): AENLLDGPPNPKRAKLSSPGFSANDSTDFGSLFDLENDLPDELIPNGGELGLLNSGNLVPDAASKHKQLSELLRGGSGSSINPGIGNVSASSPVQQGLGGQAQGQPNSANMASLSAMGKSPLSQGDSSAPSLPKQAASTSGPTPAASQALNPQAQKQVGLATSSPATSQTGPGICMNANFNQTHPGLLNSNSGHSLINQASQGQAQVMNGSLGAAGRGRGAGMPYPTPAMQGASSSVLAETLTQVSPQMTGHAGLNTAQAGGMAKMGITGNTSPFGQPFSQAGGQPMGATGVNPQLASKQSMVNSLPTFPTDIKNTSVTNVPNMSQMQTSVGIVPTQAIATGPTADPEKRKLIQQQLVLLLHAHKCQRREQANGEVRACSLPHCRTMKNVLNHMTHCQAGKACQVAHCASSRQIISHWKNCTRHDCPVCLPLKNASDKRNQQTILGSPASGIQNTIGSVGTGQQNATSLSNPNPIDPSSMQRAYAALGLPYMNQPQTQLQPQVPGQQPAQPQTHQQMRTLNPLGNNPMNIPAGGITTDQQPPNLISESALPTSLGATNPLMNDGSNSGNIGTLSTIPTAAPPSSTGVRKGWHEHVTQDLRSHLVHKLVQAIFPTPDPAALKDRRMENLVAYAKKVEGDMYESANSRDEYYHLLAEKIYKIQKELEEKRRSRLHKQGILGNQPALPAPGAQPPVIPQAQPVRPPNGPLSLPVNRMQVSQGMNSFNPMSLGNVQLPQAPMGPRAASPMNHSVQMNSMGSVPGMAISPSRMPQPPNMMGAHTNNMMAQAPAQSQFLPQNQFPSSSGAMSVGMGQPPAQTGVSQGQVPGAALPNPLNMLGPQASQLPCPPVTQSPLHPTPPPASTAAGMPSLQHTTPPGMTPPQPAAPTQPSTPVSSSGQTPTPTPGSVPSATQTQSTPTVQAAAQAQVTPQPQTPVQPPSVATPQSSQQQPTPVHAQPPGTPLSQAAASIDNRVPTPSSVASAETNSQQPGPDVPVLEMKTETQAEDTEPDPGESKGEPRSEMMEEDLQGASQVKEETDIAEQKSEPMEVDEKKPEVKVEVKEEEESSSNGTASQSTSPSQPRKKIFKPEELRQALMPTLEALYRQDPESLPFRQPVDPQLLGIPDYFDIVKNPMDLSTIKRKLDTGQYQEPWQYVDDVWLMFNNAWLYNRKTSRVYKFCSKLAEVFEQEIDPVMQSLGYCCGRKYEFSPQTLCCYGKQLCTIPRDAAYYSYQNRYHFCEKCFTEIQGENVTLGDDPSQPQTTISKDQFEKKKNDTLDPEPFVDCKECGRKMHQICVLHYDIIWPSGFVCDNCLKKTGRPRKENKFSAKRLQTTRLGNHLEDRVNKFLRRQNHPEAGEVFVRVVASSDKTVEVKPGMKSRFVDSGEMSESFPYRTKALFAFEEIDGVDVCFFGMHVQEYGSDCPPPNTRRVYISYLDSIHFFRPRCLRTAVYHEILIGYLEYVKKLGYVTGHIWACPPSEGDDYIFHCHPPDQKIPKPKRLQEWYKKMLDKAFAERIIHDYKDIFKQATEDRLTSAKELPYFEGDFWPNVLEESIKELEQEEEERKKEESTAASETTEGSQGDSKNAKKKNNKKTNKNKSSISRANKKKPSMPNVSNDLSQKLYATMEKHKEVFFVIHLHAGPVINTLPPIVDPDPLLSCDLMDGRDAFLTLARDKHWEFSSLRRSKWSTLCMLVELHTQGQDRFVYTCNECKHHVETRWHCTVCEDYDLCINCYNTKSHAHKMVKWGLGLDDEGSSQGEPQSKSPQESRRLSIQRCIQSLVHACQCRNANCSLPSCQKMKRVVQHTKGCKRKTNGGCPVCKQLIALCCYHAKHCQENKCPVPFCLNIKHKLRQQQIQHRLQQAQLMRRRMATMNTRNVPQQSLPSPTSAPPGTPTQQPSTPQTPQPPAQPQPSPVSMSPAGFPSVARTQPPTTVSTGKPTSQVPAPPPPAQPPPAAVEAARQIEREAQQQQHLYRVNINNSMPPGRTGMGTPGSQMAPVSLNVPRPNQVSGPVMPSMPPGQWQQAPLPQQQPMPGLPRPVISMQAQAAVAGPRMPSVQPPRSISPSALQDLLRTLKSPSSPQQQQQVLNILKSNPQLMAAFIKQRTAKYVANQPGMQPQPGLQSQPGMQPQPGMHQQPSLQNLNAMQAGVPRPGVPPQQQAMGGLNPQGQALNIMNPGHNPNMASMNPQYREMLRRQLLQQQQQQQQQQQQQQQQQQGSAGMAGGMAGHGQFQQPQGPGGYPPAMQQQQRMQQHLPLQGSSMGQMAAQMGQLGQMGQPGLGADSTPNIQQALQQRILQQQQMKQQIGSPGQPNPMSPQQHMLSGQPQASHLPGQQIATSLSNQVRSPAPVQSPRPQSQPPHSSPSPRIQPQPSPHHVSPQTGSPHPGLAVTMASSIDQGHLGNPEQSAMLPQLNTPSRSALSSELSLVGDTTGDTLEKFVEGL

[17] = AUC(0 to t) in Wistar Han rat at 1 mg/kg, po measured upto 24 hrs by HPLC-MS/MS analysis; assay type: ADME, organism-based; parameters: route oral, dose 1 mg/kg, time <=24; settings: in vivo; how it was run: as §3
[18] = biological target: CREB-binding protein (Homo sapiens) (UniProt Q92793); test: Binding affinity to CBP (unknown origin) by ITC assay
[19] = Total blood clearance in Wistar Han rat at 1 mg/kg/hr, iv measured upto 26 hrs by LC-MS/MS analysis relative to hepatic blood flow; assay type: ADME, organism-based; settings: in vivo
[20] = biological target: T1, Bromodomain-containing protein 4 (Homo sapiens, UniProt O60885); test: Binding affinity to BRD4 (unknown origin) by ITC assay
[21] = dog, hepatocytes, 2 h, 0.5 µM
[22] = Oral bioavailability in CD1 mouse at 3 mg/kg measured upto 8 hrs by LC-MS/MS analysis; assay type: ADME, organism-based; settings: in vivo
How it was run: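 Naive male CD1 mice (n = 3) given 3 mg/kg by oral gavage as suspension in 1% (w/v) methylcellulose 400, 0.6 mg/mL. Tail-vein blood to 8 h plus terminal cardiac sample at 12 h; LC-MS/MS, LLQ 5 ng/mL.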

[23] = Volume of distribution at steady state in CD1 mouse at 1 mg/kg/hr, iv measured upto 24 hrs by LC-MS/MS analysis; assay type: ADME, organism-based; settings: in vivo, read-out: Vdss; how it was run: as §2
Cytochrome P450 2C9 = Cytochrome P450 2C9 (Homo sapiens, UniProt P11712)
Chain of Cytochrome P450 2C9 (P11712 whole entry): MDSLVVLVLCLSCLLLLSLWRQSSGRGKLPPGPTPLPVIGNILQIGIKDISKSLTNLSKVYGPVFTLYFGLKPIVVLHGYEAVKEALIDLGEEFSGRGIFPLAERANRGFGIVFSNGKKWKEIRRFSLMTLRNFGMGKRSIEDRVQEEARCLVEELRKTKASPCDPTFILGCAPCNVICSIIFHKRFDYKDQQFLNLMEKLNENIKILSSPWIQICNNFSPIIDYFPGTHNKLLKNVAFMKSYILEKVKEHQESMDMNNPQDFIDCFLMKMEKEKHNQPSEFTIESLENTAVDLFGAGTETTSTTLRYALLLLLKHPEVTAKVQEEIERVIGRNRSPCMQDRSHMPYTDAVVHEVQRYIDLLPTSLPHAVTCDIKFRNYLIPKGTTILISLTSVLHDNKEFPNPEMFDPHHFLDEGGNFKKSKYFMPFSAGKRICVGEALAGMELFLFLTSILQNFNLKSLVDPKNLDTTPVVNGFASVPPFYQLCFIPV

Cytochrome P450 1A2 = biological target: T2, Cytochrome P450 1A2 (Homo sapiens, UniProt P05177); test: Inhibition of recombinant human CYP1A2 expressed in Escherichia coli using ER as probe substrate incubated for 15 to 60 mins by fluorometric assay; assay type: ADME; how it was run: as §1
T2 sequence (P05177 whole entry): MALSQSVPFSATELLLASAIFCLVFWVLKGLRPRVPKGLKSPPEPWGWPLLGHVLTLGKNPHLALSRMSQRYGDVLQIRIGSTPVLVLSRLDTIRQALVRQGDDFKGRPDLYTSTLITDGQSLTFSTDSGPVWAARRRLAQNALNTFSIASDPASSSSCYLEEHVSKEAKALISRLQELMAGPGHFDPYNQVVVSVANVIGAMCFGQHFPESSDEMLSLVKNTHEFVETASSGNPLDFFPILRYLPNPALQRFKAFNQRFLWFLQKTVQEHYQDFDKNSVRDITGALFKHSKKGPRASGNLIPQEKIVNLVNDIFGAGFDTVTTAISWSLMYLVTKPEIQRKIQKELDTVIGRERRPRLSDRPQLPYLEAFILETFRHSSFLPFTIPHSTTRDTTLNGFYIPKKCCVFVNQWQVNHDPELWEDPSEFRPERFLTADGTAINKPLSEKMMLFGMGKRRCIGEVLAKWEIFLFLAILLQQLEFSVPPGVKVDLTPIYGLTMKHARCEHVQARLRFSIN

[24] = biological target: T1, Bromodomain-containing protein 4; test: Inhibition of BRD4 in human PBMC assessed as reduction in LPS-induced IL-6 secretion incubated for 18 to 24 hrs by MSD assay

Chain of Cytochrome P450 3A4 (P08684 whole entry): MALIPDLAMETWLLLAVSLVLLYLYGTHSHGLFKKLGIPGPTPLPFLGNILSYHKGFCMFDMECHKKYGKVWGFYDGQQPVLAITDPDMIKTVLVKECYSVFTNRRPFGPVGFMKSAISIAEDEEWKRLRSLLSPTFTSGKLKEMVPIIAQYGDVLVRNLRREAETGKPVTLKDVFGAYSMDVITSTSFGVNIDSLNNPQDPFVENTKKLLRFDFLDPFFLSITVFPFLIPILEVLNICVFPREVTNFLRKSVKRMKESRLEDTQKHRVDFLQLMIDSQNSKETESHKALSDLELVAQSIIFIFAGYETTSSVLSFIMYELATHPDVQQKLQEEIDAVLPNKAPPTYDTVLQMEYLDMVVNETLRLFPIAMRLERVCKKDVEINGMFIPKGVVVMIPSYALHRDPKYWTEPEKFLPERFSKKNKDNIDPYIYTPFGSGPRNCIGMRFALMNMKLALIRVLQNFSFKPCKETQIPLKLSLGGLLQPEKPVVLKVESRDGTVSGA

For `COC[C@@H](C)n1c(C2CCOCC2)nc2cnc3cc(-c4c(C)noc4C)c(OC)cc3c21`, the IC50 (Cytochrome P450 3A4) was > 50000 nM, the CLH [1] was 19% and the Vd [2] was 2.2 L/kg. The clearance [3] was 20 mL/min/kg, the Tmax [4] was 1 h and the half-life [5] was 1.2 h. For the same compound, the fraction unbound [6] was 0.1, the fraction unbound [7] was 0.16 and the CLint [8] was < 0.86 mL/min/g liver. It also gave an F [9] of 31%, a Cmax [10] of 177 ng/mL and an IC50 [11] of 39.8 nM. The CLint [12] was < 0.86 mL/min/g liver, the Papp [13] was 34.6 ×10⁻⁶ cm/s and the fraction unbound [14] was 0.17. The half-life [15] was 1.4 h, the ΔTm [16] was 3.4 °C and the AUC(0-t) at 24 h [17] was 467 ng·h/mL. It also gave an Activity [18] of 1730 nM, a CLH [19] of 22% and an Activity [20] of 47.5 nM. The CLint [21] was 2.4 mL/min/g liver, the bioavailability [22] was 51% and the Vd [23] was 1.9 L/kg. The IC50 (Cytochrome P450 2C9) was > 50000 nM, the IC50 (Cytochrome P450 1A2) was > 50000 nM and the IC50 [24] was 100 nM.
